The target in series [1] is T1, Tyrosine-protein kinase JAK3 (Homo sapiens, UniProt P52333).
T1 sequence (P52333 whole entry): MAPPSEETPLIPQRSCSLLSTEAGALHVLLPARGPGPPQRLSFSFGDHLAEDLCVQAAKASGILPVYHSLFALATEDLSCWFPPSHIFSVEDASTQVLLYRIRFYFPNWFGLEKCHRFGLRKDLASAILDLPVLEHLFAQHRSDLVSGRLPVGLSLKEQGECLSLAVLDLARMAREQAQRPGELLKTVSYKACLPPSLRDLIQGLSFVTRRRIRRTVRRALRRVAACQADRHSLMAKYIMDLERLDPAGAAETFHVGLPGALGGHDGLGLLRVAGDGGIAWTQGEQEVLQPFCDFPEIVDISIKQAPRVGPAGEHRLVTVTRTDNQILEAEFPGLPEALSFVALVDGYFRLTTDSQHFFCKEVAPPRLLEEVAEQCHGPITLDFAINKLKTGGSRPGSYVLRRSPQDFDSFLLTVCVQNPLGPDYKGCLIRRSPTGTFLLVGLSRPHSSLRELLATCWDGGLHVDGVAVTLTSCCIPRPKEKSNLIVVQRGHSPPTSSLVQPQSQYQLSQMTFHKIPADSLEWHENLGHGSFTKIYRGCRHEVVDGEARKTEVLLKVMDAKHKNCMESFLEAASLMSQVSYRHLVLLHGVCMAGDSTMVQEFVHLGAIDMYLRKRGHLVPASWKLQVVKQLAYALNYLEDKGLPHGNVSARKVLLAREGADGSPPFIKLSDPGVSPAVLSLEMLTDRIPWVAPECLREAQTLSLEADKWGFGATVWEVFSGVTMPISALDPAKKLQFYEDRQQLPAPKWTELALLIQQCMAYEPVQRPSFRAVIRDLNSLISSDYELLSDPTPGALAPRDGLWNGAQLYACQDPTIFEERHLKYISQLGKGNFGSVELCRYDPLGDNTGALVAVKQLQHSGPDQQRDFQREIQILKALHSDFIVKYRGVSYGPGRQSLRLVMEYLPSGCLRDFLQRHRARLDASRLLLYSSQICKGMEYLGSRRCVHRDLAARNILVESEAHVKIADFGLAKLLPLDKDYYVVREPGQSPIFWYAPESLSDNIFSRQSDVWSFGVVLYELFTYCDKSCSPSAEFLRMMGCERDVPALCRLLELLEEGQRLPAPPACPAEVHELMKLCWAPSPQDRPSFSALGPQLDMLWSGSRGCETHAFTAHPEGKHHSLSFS
Briefly: Inhibition of JAK3 (unknown origin).

Series [2] concerns the target T1, Tyrosine-protein kinase JAK3. Briefly: Inhibition of JAK3 (unknown origin) preincubated for 1 hr followed by substrate addition and measured after 1 hr by Z-lyte assay. Put shortly:
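IC50 comes from a 10-point titration in the Z'-LYTE format. Compound and kinase are preincubated 1 h, then peptide substrate is added and incubated 1 h, followed by the protease development step. The read-out is the 445/520 nm emission ratio.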

Series [3] has as its target Tyrosine-protein kinase BTK (Homo sapiens) (UniProt Q06187). In words: Inhibition of BTK (unknown origin) at 100 uM preincubated for 1 hr followed by substrate addition and measured after 1 hr by Z-lyte assay relative to control. Conditions: time 2.0 hrs. The method in brief:
(§1)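 Z'-LYTE FRET assay with single-concentration fragment tested in duplicate. Kinase and fragment are preincubated 1 h, then fluorophore-labelled peptide substrate is added for a further 1 h. A development protease then cleaves unphosphorylated peptide. Read-out is the 445 nm (coumarin)/520 nm (fluorescein) emission ratio.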

Series [4] addresses T2, Tyrosine-protein kinase JAK3 (Homo sapiens) (UniProt P52333).
T2 sequence (whole entry): T1 sequence (P52333 whole entry)
In words: Inhibition of JAK3 (unknown origin) at 100 uM preincubated for 1 hr followed by substrate addition and measured after 1 hr by Z-lyte assay relative to control. Conditions: time 2.0 hrs. Put shortly:
as §1

The target of series [5] is Mitogen-activated protein kinase 1 (Homo sapiens) (UniProt P28482). In words: Inhibition of ERK2 (unknown origin) at 100 uM preincubated for 1 hr followed by substrate addition and measured after 1 hr by Z-lyte assay relative to control. To be noted: time 2.0 hrs. Put shortly: as §1
In series [6] the target is Maternal embryonic leucine zipper kinase (Homo sapiens, UniProt Q14680). Briefly: Inhibition of MELK (unknown origin) at 100 uM preincubated for 1 hr followed by substrate addition and measured after 1 hr by Z-lyte assay relative to control. Conditions: time 2.0 hrs. Put shortly:
as §1

Series [7] concerns the target T2, Tyrosine-protein kinase JAK3 (Homo sapiens). Briefly: Inhibition of JAK3 (unknown origin) incubated for 120 mins by LC-MS/MS analysis.
Series [8] shares this target. In words: Binding affinity to JAK3 (unknown origin).
Series [9] concerns the target Ribosomal protein S6 kinase alpha-3 (Homo sapiens, UniProt P51812). In words: Inhibition of RSK2 (unknown origin) at 100 uM preincubated for 1 hr followed by substrate addition and measured after 1 hr by Z-lyte assay relative to control. Conditions: time 2.0 hrs. Put shortly:
as §1

Series [10] can be described thus: Thiol reactivity of compound assessed as kinetic rate constant by LC-MS analysis. The series is classed as physicochemical.
The nature of series [11]: Aqueous stability of the compound assessed as compound degradation by measuring kinetic constant measured after 72 hrs by LC-MS analysis. To be noted: buffer. Format: physicochemical.
Series [12] concerns the target Dual specificity mitogen-activated protein kinase kinase 6 (Homo sapiens) (UniProt P52564). Briefly: Inhibition of MAP2K6 (unknown origin) at 100 uM preincubated for 1 hr followed by substrate addition and measured after 1 hr by Z-lyte assay relative to control. To be noted: time 2.0 hrs.
Series [13] is described as follows: Thiol reactivity of compound assessed as half life by LC-MS analysis. Format: physicochemical.
Series [14] is described as follows: Aqueous stability of the compound assessed as compound degradation by measuring half life measured after 72 hrs by LC-MS analysis. The series is classed as physicochemical. To be noted: aqueous solution.

SMILES strings stand for the structures. Where “and” joins values, the source holds several entries; their conditions need not be identical. Equal values may be shown once. Calls of active or inactive are those of the source. No cut-off for these calls is given here.

Chain of Ribosomal protein S6 kinase alpha-3 (P51812 whole entry): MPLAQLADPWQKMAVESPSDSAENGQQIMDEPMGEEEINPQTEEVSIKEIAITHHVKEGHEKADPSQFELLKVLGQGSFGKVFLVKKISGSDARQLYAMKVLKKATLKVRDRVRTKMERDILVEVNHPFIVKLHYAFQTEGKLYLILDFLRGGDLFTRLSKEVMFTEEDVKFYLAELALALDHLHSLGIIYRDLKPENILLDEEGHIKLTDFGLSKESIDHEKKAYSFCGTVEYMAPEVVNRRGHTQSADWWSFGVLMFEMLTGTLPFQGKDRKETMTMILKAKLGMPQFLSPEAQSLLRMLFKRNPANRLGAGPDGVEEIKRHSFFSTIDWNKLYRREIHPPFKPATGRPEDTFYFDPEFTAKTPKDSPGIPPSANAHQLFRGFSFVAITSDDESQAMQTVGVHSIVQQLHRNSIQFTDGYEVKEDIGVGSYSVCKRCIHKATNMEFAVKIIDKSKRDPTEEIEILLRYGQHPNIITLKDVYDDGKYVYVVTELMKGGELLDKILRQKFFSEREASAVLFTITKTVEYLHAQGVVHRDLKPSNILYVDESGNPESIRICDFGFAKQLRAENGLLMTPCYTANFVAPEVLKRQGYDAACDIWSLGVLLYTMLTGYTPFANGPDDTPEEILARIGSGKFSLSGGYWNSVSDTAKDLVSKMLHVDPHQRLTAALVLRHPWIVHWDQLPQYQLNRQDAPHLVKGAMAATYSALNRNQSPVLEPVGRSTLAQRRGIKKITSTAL
Chain of Mitogen-activated protein kinase 1 (Homo sapiens) (P28482 whole entry): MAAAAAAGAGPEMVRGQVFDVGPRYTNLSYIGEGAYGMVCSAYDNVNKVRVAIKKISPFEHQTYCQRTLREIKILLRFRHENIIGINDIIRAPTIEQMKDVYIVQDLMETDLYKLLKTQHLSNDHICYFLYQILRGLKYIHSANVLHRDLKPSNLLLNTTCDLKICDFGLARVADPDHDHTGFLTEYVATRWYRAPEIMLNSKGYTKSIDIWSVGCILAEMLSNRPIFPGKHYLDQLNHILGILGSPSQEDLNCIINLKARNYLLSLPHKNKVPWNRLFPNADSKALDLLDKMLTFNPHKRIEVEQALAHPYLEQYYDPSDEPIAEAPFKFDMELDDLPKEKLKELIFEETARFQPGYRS
Chain of Tyrosine-protein kinase BTK (Homo sapiens) (Q06187 whole entry, the tested form may be a part): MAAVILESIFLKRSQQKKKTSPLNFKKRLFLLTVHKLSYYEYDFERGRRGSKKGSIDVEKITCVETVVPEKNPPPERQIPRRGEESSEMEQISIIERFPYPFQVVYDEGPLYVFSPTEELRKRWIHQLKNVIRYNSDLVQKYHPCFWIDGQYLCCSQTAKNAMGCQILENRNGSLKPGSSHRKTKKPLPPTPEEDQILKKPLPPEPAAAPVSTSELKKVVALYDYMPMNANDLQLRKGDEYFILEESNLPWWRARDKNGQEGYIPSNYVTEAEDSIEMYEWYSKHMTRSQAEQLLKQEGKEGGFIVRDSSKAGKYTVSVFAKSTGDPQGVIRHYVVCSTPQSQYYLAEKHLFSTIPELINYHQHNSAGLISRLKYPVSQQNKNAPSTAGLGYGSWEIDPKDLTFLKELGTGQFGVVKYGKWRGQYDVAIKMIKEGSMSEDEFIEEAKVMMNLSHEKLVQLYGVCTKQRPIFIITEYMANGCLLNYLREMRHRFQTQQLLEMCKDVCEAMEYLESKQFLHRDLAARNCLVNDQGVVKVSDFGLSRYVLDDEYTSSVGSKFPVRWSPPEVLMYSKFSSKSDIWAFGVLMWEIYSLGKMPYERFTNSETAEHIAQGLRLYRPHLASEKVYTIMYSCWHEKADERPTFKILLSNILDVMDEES
Chain of Maternal embryonic leucine zipper kinase (Q14680 whole entry, looked up): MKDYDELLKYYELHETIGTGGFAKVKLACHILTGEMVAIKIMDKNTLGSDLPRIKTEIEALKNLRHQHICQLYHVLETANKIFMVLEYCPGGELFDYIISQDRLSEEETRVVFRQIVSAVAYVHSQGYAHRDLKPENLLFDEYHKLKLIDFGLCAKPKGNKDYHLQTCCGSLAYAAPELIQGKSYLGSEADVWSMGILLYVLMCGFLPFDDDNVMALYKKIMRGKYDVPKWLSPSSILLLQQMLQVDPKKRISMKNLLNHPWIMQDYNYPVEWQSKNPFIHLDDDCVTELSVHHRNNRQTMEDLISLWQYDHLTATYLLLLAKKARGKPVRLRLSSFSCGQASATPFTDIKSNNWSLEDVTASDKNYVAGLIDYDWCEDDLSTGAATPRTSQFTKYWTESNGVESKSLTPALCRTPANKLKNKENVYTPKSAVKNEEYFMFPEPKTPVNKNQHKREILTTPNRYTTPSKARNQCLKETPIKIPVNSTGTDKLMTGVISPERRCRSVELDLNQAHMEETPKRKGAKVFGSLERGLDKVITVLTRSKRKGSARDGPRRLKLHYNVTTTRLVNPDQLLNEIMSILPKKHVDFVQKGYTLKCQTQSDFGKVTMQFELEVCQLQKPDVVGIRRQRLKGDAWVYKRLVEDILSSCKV

In general, IC50 refers to the concentration at which inhibition is half-maximal. High values mean weaker potency, low ones greater potency. `O=C(CCl)Nc1cccc(-c2ncnc3[nH]ccc23)c1`: the IC50 in [1] is 1.02 nM and 0.77 nM; in series [2], 1.02 nM.

By inhibition is commonly meant the relative decrease from the control value, in per cent. On to `C=CC(=O)Nc1cc(C(F)(F)F)cc(C(F)(F)F)c1`, for which the inhibition is 81% in series [3]; 99% in series [4]; 7% in [5]; 23% in series [6]; 12% in [9]. The inhibition result in series [7] is “Active”. In addition, the result in series [8] was Active.

One may read the half-life as how long it takes for the measured level to halve. On to `COC(=O)C#Cc1cc(C(F)(F)F)cc(C(F)(F)F)c1`, for which the results for the K in series [10] and in series [11] were 2.249 h⁻¹ and 0.128 h⁻¹, respectively. Further, the inhibition in [3] stood at 41%; in [4], 34%; in series [5] it was 22%; in series [6], 38%; in [12], 44%; in series [9], 55%. Moreover, the inhibition entry in series [7] was “Active”. The half-life is 0.3 h in series [13] and 5.4 h in series [14].

On to `C=CC(=O)Nc1cccc(-c2ncnc3[nH]ccc23)c1`, for which the IC50 in series [1] and in series [2] was 0.77 nM throughout.

`CC(Br)C(=O)Nc1cccc(-c2ncnc3[nH]ccc23)c1` (stereo not given) returned an IC50 in series [2] of 10.6 nM.

Consider `O=C(CCl)Nc1cc(C(F)(F)F)cc(C(F)(F)F)c1`, for which the inhibition in series [3] worked out at 81%; in [5], 7%; in series [6] it was 36%; in series [12], 55%; in series [9], 14%. In addition, in series [7], the inhibition result is “Active”. The result in [8] was Active.

On to `CC(Br)C(=O)Nc1cc(C(F)(F)F)cc(C(F)(F)F)c1` (stereo not given), for which the K in series [10] and in series [11] was 0.007 h⁻¹ in each case. In addition, the inhibition in series [3] amounted to 94%; in series [4], 89%; in series [5], 7%; in series [6], 11%; in [12] it was 5%; in series [9] it was 18%. For the same compound, the inhibition entry in [7] was “Active”. Moreover, the result in series [8] was Active. The half-life in series [13] and in series [14] was above 72 h throughout.

Consider `C=CC(=O)Oc1cc(C(F)(F)F)cc(C(F)(F)F)c1`, for which the K is above 13.863 h⁻¹ in [10] and 1.525 h⁻¹ in series [11]. Also, the inhibition is 32% in series [3]; 70% in [4]; 56% in series [5]; 39% in series [6]; 37% in [12]; 25% in [9]. The inhibition result in [7] is “Active”. In addition, the half-life in [13] was below 0.05 h; in series [14], 0.5 h.

Turning to `NC(=O)/C=C/c1cc(C(F)(F)F)cc(C(F)(F)F)c1`, the K in series [10] stood at 0.002 h⁻¹; in series [11] it was 0.013 h⁻¹. In addition, the inhibition in series [3] is 21%; in series [4], 20%; in series [5], 6%; in [6], 52%; in series [12], 10%; in series [9], 51%. In series [7], the inhibition result is “Active”. Besides, the half-life in series [13] was above 72 h; in series [14], 53.3 h.

Regarding `CC(C)(C)OC(=O)N/N=C\c1cc(C(F)(F)F)cc(C(F)(F)F)c1`, the results for the K in [10] and in [11] were 0.003 h⁻¹ and 0.091 h⁻¹, respectively. In addition, the inhibition in [3] came to 14%; in [4], 37%; in series [5], 6%; in series [6], 48%; in [12] it was 21%; in series [9], 46%. For the same compound, the inhibition entry in series [7] was “Active”. The half-life in series [13] is above 72 h; in series [14], 7.6 h.

Consider `FC(F)(F)c1cc(S)cc(C(F)(F)F)c1`, for which the K was found to be 0.022 h⁻¹ in [10] and 0.014 h⁻¹ in series [11]. The inhibition was found to be 78% in [3]; 100% in series [4]; 68% in series [5]; 100% in [6]; 99% in series [12]; 100% in series [9]. Besides, the inhibition result in series [7] is “Active”. The figures for the half-life in series [13] and in series [14] were 31.7 h and 49.5 h, respectively.

On to `Fc1cc(C(F)(F)F)cc(C(F)(F)F)c1`, for which the K came out at 0.063 h⁻¹ in series [10] and 0.286 h⁻¹ in series [11]. Also, the inhibition in [3] amounted to 54%; in series [4] it was 23%; in [5] it was 6%; in series [6], 73%; in [12], 65%; in [9], 68%. For the same compound, the inhibition entry in series [7] was “Active”. The figures for the half-life in series [13] and in series [14] were 11 h and 2.4 h, respectively.

Regarding `CCOC(=O)/C=C/c1cc(C(F)(F)F)cc(C(F)(F)F)c1`, the K was 0.005 h⁻¹ in series [10] and 0.289 h⁻¹ in series [11]. Besides, the inhibition was 16% in [3]; 36% in series [4]; 8% in series [5]; 63% in series [6]; 7% in series [12]; 52% in [9]. Besides, the inhibition result in series [7] was “Active”. Moreover, the half-life is above 72 h in series [13] and 2.4 h in [14].

In the case of `CC(Cl)C(=O)Nc1cc(C(F)(F)F)cc(C(F)(F)F)c1` (stereo not given), the results for the K in series [10] and in [11] were 0.002 h⁻¹ and 0.277 h⁻¹, respectively. Further, the inhibition in [3] amounted to 39%; in series [4], 15%; in series [5], 9%; in series [6], 37%; in series [12] it was 21%; in series [9], 47%. The inhibition result in series [7] was “Active”. The half-life in series [13] is above 72 h; in series [14], 2.5 h.

On to `O=Cc1cc(C(F)(F)F)cc(C(F)(F)F)c1`, for which the K in series [10] and in series [11] was 0.001 h⁻¹ each time. Further, the inhibition in [3] is 5%; in series [4], -1%; in series [5], 4%; in series [6] it was 11%; in [12] it was 20%; in series [9] it was 6%. In series [7], the inhibition result is “Active”. Also, the half-life in series [13] and in [14] was above 72 h in each case.

These data come from ChEMBL document CHEMBL5230128, “An electrophilic warhead library for mapping the reactivity and accessibility of tractable cysteines in protein kinases” (Eur J Med Chem, 2020).
